A number with no mark means an inactive call. Calls of active or inactive are those of the source.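 Rule for the calls: active = growth inhibition above 25% in both replicates, a cutoff set 3 SD above the mean; inconclusive = above 25% in only one replicate; inactive = the rest.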
Test: S. cerevisiae growth inhibition in permissive medium (OD615), pilot counter-assay for S. cerevisiae lifespan shortening project, permissive growth control (AID 705)
Conditions: OD615, 24 h, at 10 µM, active compounds read high
Method in brief: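 Material: engineered DeaD yeast; compound dosing: one dose 10 µM, DMSO 0.25% final; measure: yeast growth inhibition indicated by reduced 24 h OD615; detection: OD615 turbidity read; incubation: cells pre-grown 4 h, then 24 h compound exposure, 30 °C humidified; medium: permissive synthetic complete medium with raffinose and galactose carbon sources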

SMILES	growth inhibition
O=C(c1ccc2nc(N3CCCCC3)sc2c1)N1CCN(c2ccccn2)CC1	2.65%
CC(C)CCNC(=O)Cn1c(NCCC(C)C)nc2c1c(=O)n(C)c(=O)n2C	-4.12%
CC(=O)NC(C)c1nc2ccccc2n1C(C)C (centres undefined)	-5.54%
NC(=O)CSc1cn(CCNC(=O)c2cccs2)c2ccccc12	-14.1%
Cc1cccc(C2CC(c3ccc(Cl)cc3)Nc3nc(N)nn32)c1 (centres undefined)	0.43%
CCOC(=O)CN1CC23C=CC(O2)C(C(=O)Nc2ccc(C(C)=O)cc2)C3C1=O (centres undefined)	-5.7%
CCCSc1nnc(N2C(=O)CC(c3ccsc3)C3=C2CCCC3=O)s1 (centres undefined)	-3.18%
O=C(CN1CCN(Cc2ccc(F)cc2Cl)C1=O)NCCCN1CCOCC1	-6.96%
CN(C)CCCN1C(=O)CSC1c1ccccc1 (centres undefined)	-2.19%
COC(=O)Cn1c(=O)c2c(nc3n2CC(C)CN3c2ccc(C)c(C)c2)n(C)c1=O (centres undefined)	-5.87%
CCCSC1=C(C#N)C(c2cc(OC)ccc2OC)CC(=O)N1 (centres undefined)	-0.855%
O=C(Nc1ccc(CN2CCOCC2)cc1)c1cc2ccccn2n1	-4.72%
CCN(CC)CCn1c(=N)n(CCO)c2ccccc21	0.615%
CCN(CCCNS(=O)(=O)c1ccc2c(c1)oc(=O)n2C)c1cccc(C)c1	-12%
COc1ccc(OC)c(C2=NOC(C(=O)Nc3c(C)n(C)n(-c4ccccc4)c3=O)C2)c1 (centres undefined)	-11.8%
O=C(Cn1cc2c(n1)CCCCC2)N1CCc2ccccc2C1	7.48%
Cn1c(=O)c2c(nc(SCCCC#N)n2Cc2c(F)cccc2Cl)n(C)c1=O	-13.5%
CCN1CCN(Cc2ccc(NC(=O)Nc3ccccc3)cc2)CC1	-11.3%
CCOC(=O)N1CCN(Cc2nc3c(c(=O)n(C)c(=O)n3C)n2Cc2ccccc2)CC1	-8.18%
COCCCNC(=O)Cn1cc2c(n1)CCC(C)C2 (centres undefined)	-1.62%

SMILES	growth inhibition
C=CCc1ccccc1OCCCCN1CCCC1	7.25%
COc1ccc(OCC(=O)N2CC3(C)CC2CC(C)(C)C3)cc1 (centres undefined)	-9.87%
O=C1c2ccccc2C(Nc2ccc(-c3nc4ccccc4[nH]3)cc2)N1Cc1ccco1 (centres undefined)	-0.49%
CCCNc1nc(N2CCOCC2)nc(N2CCOCC2)n1	-4.61%
COCCn1c(SCC(=O)Nc2ccc3c(c2)OCCO3)nc2c(c1=O)SC(C)C2 (centres undefined)	-6.57%
COc1ccc(NC(=O)C2CCCN2S(=O)(=O)c2cccc3cccnc23)c(OC)c1 (centres undefined)	98.5% (active)
CCOC(=O)Cn1ncc(-c2ccccc2)c1N	2.3%
O=C(O)C1CC(=O)N(CCOc2ccccc2)C1 (centres undefined)	2.4%
Cc1ccc(-n2c3c(cc(C(=O)NCCCN4CCOCC4)c2=O)C(=O)CC(C)(C)C3)cc1	-4.99%
CCOC(=O)C1CCN(Cc2ccc(OC)c(C)c2OC)CC1	-2.98%
COc1ccc(C(C)N2CC34C=CC(O3)C(C(=O)OCC(C)C)C4C2=O)cc1 (centres undefined)	-0.88%
Cc1c(NC(=O)C2CCCCN2S(=O)(=O)c2ccc(Cl)cc2)c(=O)n(-c2ccccc2)n1C (centres undefined)	-2.56%
CC(C)(NC(=O)N1CCCC1)c1cccc(C(C)(C)NC(=O)N2CCCC2)c1	0.795%
CC(C)NC(=O)c1ccc2c(c1)nnn2C	-7.61%
Cc1ccc(C(=O)CC2(O)C(=O)N(C)c3ccc(Br)cc32)c(C)c1 (centres undefined)	2.26%
Cc1ccc(NC(=O)CN(c2ccc3c(c2)OCO3)S(=O)(=O)c2c(C)n[nH]c2C)cc1	-13.4%
COc1ccc(N2CCN(Cc3nc4c(c(=O)n(C)c(=O)n4C)n3Cc3ccccc3C)CC2)cc1	-12.5%
CN(C(=O)c1ccco1)c1nnc(C23CC4CC(CC(C4)C2)C3)s1	-8.84%
CCCC(=O)C1=C(N(C)c2ccccc2)CC(C)(C)C(C(=O)OC)C1=O (centres undefined)	-1.78%

Reference: PubChem BioAssay
